# Efa HMGR inh = blocks class II HMG-CoA reductase of Enterococcus faecalis; hit rate 0.41% among 190,000; inhibition, % at 10 µM; purified E. faecalis HMGR, NADPH absorbance 340 nm kinetic;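 active = inhibition above a set limit, the median over all tested compounds plus 3 SD, cut at about 9.5% in these data; inconclusive = no clear call, values can overlap the other calls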;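 note: enzyme runs in reverse so mevalonate oxidation gives rising NADPH absorbance; 0% = complete reaction with DMSO and 100% = background rate lacking mevalonate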
# RanGTP-Impb inh = disruptors of Ran-importin-beta complex formation – biochemical, FRET, CFP-Ran, YFP-importin-beta, homogeneous, primary screen. cell-free CFP-Ran/YFP-importin-beta FRET ratio. inhibition, % (no concentration beside the values). hit rate 1.1% among 300,000;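 active = more than half of the replicate wells show a fall in the fluorescence ratio signal beyond about 16%, limit read from the data, passing the limit was not always enough; inconclusive = exactly half of the replicate wells pass the set limit; inactive = fewer than half of replicates pass the limit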;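 note: 0% = DMSO wells and 100% = Ran loaded with GDP instead of GTP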
# Runt-SMMHC FRET = blocks binding of human RUNX1 Runt domain to CBFb-SMMHC. Q01196+Q13951. inhibition, % at 20 µM. hit rate 0.74% among 220,000. AID 1434. Cerulean-Runt/Venus-CBFb-SMMHC FRET ratio 530/480, 1 h;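 active = mean inhibition across duplicate retests at 20 µM reaching about 50%, limit read from the data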;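 note: 0% = DMSO wells and 100% = wells with excess untagged CBFb-SMMHC; inhibitors lower the FRET ratio by blocking Runt binding to CBFb-SMMHC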
# Target sequence (Q01196 whole entry, looked up, the tested form may be a part): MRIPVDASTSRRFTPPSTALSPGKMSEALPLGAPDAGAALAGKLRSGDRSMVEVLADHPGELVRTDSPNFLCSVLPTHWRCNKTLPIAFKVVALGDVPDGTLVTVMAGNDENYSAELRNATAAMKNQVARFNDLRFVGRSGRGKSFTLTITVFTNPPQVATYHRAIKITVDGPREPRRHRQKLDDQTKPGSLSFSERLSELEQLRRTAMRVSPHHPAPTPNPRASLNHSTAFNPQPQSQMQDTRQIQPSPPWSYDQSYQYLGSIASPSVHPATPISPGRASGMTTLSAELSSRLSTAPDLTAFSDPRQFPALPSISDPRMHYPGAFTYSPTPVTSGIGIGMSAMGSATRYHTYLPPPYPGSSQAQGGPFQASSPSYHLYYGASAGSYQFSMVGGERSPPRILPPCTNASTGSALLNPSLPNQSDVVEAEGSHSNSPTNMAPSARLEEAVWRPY
# Target sequence (Q13951 whole entry, looked up, the tested form may be a part): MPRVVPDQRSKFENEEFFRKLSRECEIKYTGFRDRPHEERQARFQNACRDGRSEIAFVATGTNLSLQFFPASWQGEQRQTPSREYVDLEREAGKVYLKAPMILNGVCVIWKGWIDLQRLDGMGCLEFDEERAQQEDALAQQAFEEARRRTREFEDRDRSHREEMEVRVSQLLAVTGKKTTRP
# PHOSPHO1 block = inhibitors of human PHOSPHO1 phosphatase. Q8TCT1. recombinant PHOSPHO1, absorbance phosphatase assay. inhibition, % at 13.3 µM. hit rate 1.1% among 290,000; in the data active = inhibition above about 60%
# Wee1 degr inh = inhibitors of human Wee1 degradation. reporter increase, % at 5 µM. hit rate 1.2% among 220,000. HeLa Luc-Wee1K328M stability, luciferase luminescence; 100% = proteasome inhibitor MG132 effect;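 active = activation above the mean of all tested compounds plus 3 SD, set per screening run, cut at about 8.8% in these data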;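 note: cells exposed to compound for 20 h before luminescence read; 0% = DMSO alone and 100% = MG132 at 30 µM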
# Runt-CBFb FRET = blocks binding of human RUNX1 Runt domain to CBFb; inhibition, % at 20 µM; Cerulean-Runt/Venus-CBFb FRET ratio 530/480, 1 h; hit rate 0.46% among 220,000; AID 1496;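 active = inhibition over about 50% at 20 µM in the single-dose screen, limit read from the data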;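 note: 0% = DMSO wells and 100% = excess unlabeled CBFb competitor control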
#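 Schedule: protein complex preformed 1 h, compound exposure 1 h, room temperature, dark; test system: Cerulean-labeled Runt domain protein; amount: 100 nM per protein; buffer or medium: Tris 50 mM pH 7.5, KCl, K2SO4, 0.01% BSA; read-out: loss of energy transfer signal; detection: FRET fluorescence; controls: 5 µM unlabeled CBFb as full-inhibition high control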
# Numbers without * were called inactive; ? = inconclusive; / = no result given; ! = not active in a repeat. Shown are actives, neighbours in structure and some others; about 3.4% of the full set was active somewhere.
SMILES,Efa HMGR inh,RanGTP-Impb inh,Runt-SMMHC FRET,PHOSPHO1 block,Wee1 degr inh,Runt-CBFb FRET
CCc1nnc(SCC(=O)N2CCCC(N3CCN(c4ccccc4C)CC3)C2)o1 (stereo unspecified),/,3,/,5,/,/
COc1ccc(Cn2c(=N)c(C(=O)NC3CCCCC3)cc3c(=O)n4ccccc4nc32)cc1,/,28*,/,29,/,/
O=C(NCCOc1ccccc1)c1ccccc1NC(=O)C1CCCO1 (stereo unspecified),-7,-1,-1,20,9.9*,2
CCOC(=O)N1CCN(c2nc(-c3ccccc3)c3cc(C)ccc3n2)CC1,/,18*,/,14,/,/
COc1ccc(NC(=O)CNC(=O)c2nn(-c3ccc(OC)c(Cl)c3)c(=O)c3ccccc23)c(OC)c1,/,1,/,0,/,/
Cc1cnc(C(=O)OCC(=O)NC(=O)c2ccccc2)cn1,/,1,/,/,/,/
Cc1ccc(C(=O)OCC(=O)NNC(=O)COc2ccc(Cl)cc2)c(O)c1,/,2,/,/,/,/
COc1cc(C2C(C#N)=C(N)N(Nc3ccccc3)C3=C2C(=O)CC(C)(C)C3)ccc1OCc1ccccc1 (stereo unspecified),2,5,32,-5,-4,18
CCCCOc1ccc(C2C3CN(C(=O)OCC)CC=C3C(C#N)=C(N)C2(C#N)C#N)cc1OC (stereo unspecified),2,0,8,-11,3,-2
O=S1(=O)C=C(SCc2ccccc2)Nc2ccccc21,-1,?,-4,50,2,-2
CC(C)C1C(C#N)=C(N)SC(N)=C1C#N,-2,8,5,73*,0,2
CC(NS(=O)(=O)c1ccccc1)C1COc2ccccc2O1 (stereo unspecified),-2,4,2,12,13*,3
O=C(N/N=C/c1ccc[nH]1)c1ccc(O)cc1,1,4,-8,20,5,2
Cn1nc([N+](=O)[O-])nc1Sc1nnnn1-c1ccc(C(=O)O)cc1,17*,7,-6,19,-1,0
COc1ccc(N2C(=O)C(CN3CCCCC3)C2c2ccccc2)cc1 (stereo unspecified),15*,-4,-6,16,4,2
CCOC(=O)Cc1cc(OC)c(OC)cc1Cc1cc(OC)c(OC)cc1CC(=O)OCC,0,-2,-1,2,-2,0
COC(=O)c1ccc2[nH]c(C)c(CN3CCCC3)c(=O)c2c1,-1,-3,64*,3,2,16
COc1ccc(S(=O)(=O)n2nc(C)c(S(=O)(=O)N3CCOCC3)c2C)cc1OC,/,1,/,2,/,/
CCCCNc1nc2ccccc2nc1NS(=O)(=O)c1ccc(F)cc1,/,?,/,33,/,/
NS(=O)(=O)c1ccc(N2N=C(c3ccc(Br)cc3)CC2c2ccc(F)cc2)cc1 (stereo unspecified),-5,23*,26,-18,-2,13
CCc1nnc(NS(=O)(=O)c2ccc(Nc3ccc4nonc4c3[N+](=O)[O-])cc2)s1,-6,-2,-2,32,-4,-1
CCc1nnc(NS(=O)(=O)c2ccc(NS(=O)(=O)c3ccc(NC(C)=O)cc3)cc2)s1,-3,/,2,-5,1,0
Cc1ccc(-n2ncc3c2CC(C)(C)CC3NC(=O)c2ccncc2)cc1 (stereo unspecified),/,2,/,23,/,/
COCCn1c(-c2ccco2)nc2nc3ccccc3nc21,1,19*,66*,-3,-1,8
CCC1=NN(C(=O)C(=O)Nc2ccc(OC)cc2)C(O)(C(F)(F)F)C1 (stereo unspecified),-1,5,0,72*,-2,1
SMILES,Efa HMGR inh,RanGTP-Impb inh,Runt-SMMHC FRET,PHOSPHO1 block,Wee1 degr inh,Runt-CBFb FRET
CC(C)Oc1ccc2c(=O)c(-c3ccccc3)coc2c1,-3,-4,5,-26,2,-1
CCn1c(-c2ccc(-c3ccccc3)cc2)c[nH]c1=S,0,-3,6,97*,-3,6
CCNC(=S)NNC(=O)CC(C)C,-6,3,-8,6,3,0
Cc1cccnc1Nc1ncnc(N)c1[N+](=O)[O-],1,-1,0,61*,2,-2
CSC(=S)N/N=C(\C)c1ccc(Br)cc1,-6,7,3,14,-1,3
Cc1cc(C)cc(OCC(=O)N/N=C/c2ccco2)c1,-7,1,2,13,-3,-1
CCOC(=O)c1c(S(=O)(=O)NCC(=O)NCc2ccccc2Cl)c(C)n(C)c1C,/,0,/,62*,/,/
O=C(c1ccco1)N1CCN(C2CC(=O)N(c3ccc(C(F)(F)F)cc3)C2=O)CC1 (stereo unspecified),/,/,/,38,/,/
CCOC(=O)C1(CC)CC(CSc2nc3ccccc3[nH]2)OC1=O (stereo unspecified),-4,2,2,-8,-2,0
O=C(O)CCCC(=O)N1CCCC1,-8,0,0,19,1,0
COc1cc(NC(=O)c2cc3nc(-c4ccccc4)cc(-c4ccccc4)n3n2)cc(OC)c1OC,17*,-2,-4,23,1,-4
Cc1cc(-n2c(=O)c(C#N)cc3c(=O)n4cccc(C)c4nc32)no1,-1,184*,60*,-9,4,18
c1ccc2[nH]c(-c3ccnc4ccccc34)nc2c1,-2,-3,-2,89*!,1,-1
CCCC(C)C(=O)Nc1nc(C)c(-c2csc(Nc3cc(Cl)ccc3C)n2)s1 (stereo unspecified),-2,?,3,74*,2,4
c1ccc(-c2nnc(CSc3nnc(-c4ccncc4)n3Cc3ccco3)o2)cc1,-4,6,10,41,3,17
CCOc1cccc(C2C(C#N)=C(N)Oc3cc(C)n(Cc4ccccn4)c(=O)c32)c1OCC (stereo unspecified),-9,4,-8,9,-2,-3
CCN(CC)c1ccc(/C=N/NC(=O)c2ccccn2)cc1,/,3,-36,-3,9.5*,-11
CC1CCCN(C(=O)C2CCN(CC(C)c3ccccc3)CC2)C1 (stereo unspecified),15*,6,4,0,0,-3

# Assay outcomes deposited in PubChem by several laboratories.
